The text below walks through data of ChEMBL document CHEMBL4052597, “Symmetrically Substituted Xanthone Amphiphiles Combat Gram-Positive Bacterial Resistance with Enhanced Membrane Selectivity” (J Med Chem, 2017).

Test [1] has as its system Lipid bilayer. The test is described as follows: Induction of membrane damage in DOPE/DOPG large unilamellar vesicles assessed as calcein leakage at compound to lipid ratio of 1:16 after 1 hr by fluorescence assay relative to control. Summed up:
(§1)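 100 nm calcein-loaded LUVs made by film hydration; lipid content set by total phosphorus assay. DOPC/cholesterol (3:1, w/w) mimics mammalian and DOPE/DOPG (3:1, w/w) bacterial membranes. Compound in DMF added at lipid-to-compound ratio 16 (6.25 µM compound), final DMF limited to 0.5%. Fluorescence monitored at ex 490/em 520 nm for 1 hour; replicated.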

Test [2] deals with Staphylococcus aureus. In words: Antibacterial activity against methicillin-resistant Staphylococcus aureus DM 21455 after 24 hrs by two fold dilution assay. Type of test: functional. To be noted: DM 21455, 24 h. Summed up:
(§2)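 CLSI broth macrodilution in cation-adjusted Mueller-Hinton broth. Compounds were dissolved in DMF and diluted in PBS to a 1000 µg/mL stock, then serially 2-fold diluted in CA-MHB. The inoculum came from colonies on 18-20 h TSA plates (direct colony suspension), adjusted to ~5×10^5 CFU/mL. Incubation was 24 h at 35 °C. MIC is the lowest concentration with no visible growth versus control. Biological replicates.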

Test [3] deals with Staphylococcus aureus. The test is described as follows: Antibacterial activity against Staphylococcus aureus DM 4001R after 24 hrs by two fold dilution assay. The test is classed as functional. Summed up:
as §2

For test [4], the system named is Staphylococcus aureus. The test is described as follows: Disruption of cytoplasmic membrane in Staphylococcus aureus isolate DM4001R at 100 ug/ml after 3000 secs by SYTOX green dye based fluorescence assay. Type of test: functional. Put shortly:
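Clinical S. aureus isolate DM4001R incubated with SYTOX Green plus compound; membrane permeabilization read as increased fluorescence intensity. Measurements replicated.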

Test [5] concerns Lipid bilayer. The test is described as follows: Induction of membrane damage in DOPC/cholesterol large unilamellar vesicles assessed as calcein leakage at compound to lipid ratio of 1:16 after 1 hr by fluorescence assay relative to control. Summed up:
as §1

Test [6] has as its system Staphylococcus aureus. The test is described as follows: Antibacterial activity against methicillin-resistant Staphylococcus aureus DM 9808R after 24 hrs by two fold dilution assay. Type of test: functional. Put shortly: as §2
For another test, the system named is Bacillus cereus. In words: Antibacterial activity against Bacillus cereus ATCC 11778 after 24 hrs by two fold dilution assay. The conditions noted are these: ATCC 11778, 24 h. Type of test: functional. Put shortly:
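Broth macro-dilution per CLSI in cation-adjusted Mueller-Hinton broth; compounds dissolved in DMF, diluted in PBS to 1000 µg/mL stock, then serial 2-fold dilutions in CA-MHB in tubes. Inoculum from 18-20 h TSA colonies (direct colony suspension), adjusted to about 5× 10^5 CFU/mL. MIC read after 24 h at 35 °C as lowest concentration with no visible growth; biological replicates.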

Test [7] relates to Staphylococcus aureus. The test is described as follows: Disruption of membrane in Staphylococcus aureus isolate DM4001R assessed as […] in ATP leakage at 200 ug/ml after 1 hr by ATP bioluminescent assay relative to control. The test is classed as functional. The arrangement: scale not given: the % may be the effect or the level left. Summed up: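 S. aureus DM4001 grown to exponential phase, washed three times in 20 mM PBS (pH 7), resuspended to OD600 0.2. Compound added, suspensions held 1 hour at 37 °C, then centrifuged. Supernatant mixed with luciferase/luciferin enzyme mix; extracellular ATP quantified by luminescence. Replicated.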

Test [8] can be described thus: Selectivity index, ratio of HC50 for New Zealand White rabbit RBC to MIC for Bacillus cereus ATCC 11778. Put shortly:
(§3)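 Ratio of HC50 to MIC. For HC50, fresh New Zealand White rabbit RBCs were pelleted (3000 rpm, 10 min), washed twice in PBS and mixed with serially diluted compounds (in DMF or PBS) at a final 4% v/v. After 60 min at 37 °C and centrifugation, supernatant absorbance was read at 576 nm. % hemolysis was normalised to 2% Triton X-100 (positive) and PBS/DMF (negative). MIC came from CA-MHB broth macrodilution, 24 h at 35 °C.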

Test [9] in a line: Selectivity index, ratio of HC50 for New Zealand White rabbit RBC to MIC for methicillin-resistant Staphylococcus aureus DM 21455. Put shortly:
as §3

The nature of test [10]: Selectivity index, ratio of HC50 for New Zealand White rabbit RBC to MIC for methicillin-resistant Staphylococcus aureus DM 9808R. Summed up: as §3
Test [11] is described as follows: Selectivity index, ratio of HC50 for New Zealand White rabbit RBC to MIC for Staphylococcus aureus DM 4001R. Put shortly: as §3

In brackets after ≈: the same amount, converted by molar mass. Activity calls are given as the source filed them. No cut-off for these calls is given here.

On to `O=c1c2c(O)cc(O)cc2oc2cc(O)cc(O)c12`, for which the figures for the Activity with Lipid bilayer [1], with Lipid bilayer [5] and in the test with Staphylococcus aureus [7] were 11.7%, less than 20% and 6.9%, respectively. Further, the MIC in the test with Staphylococcus aureus [2], against Staphylococcus aureus [3], in the test with Staphylococcus aureus [6] and in the test on Bacillus cereus was greater than 50 µg/mL throughout. Further, the result with Staphylococcus aureus [4] was inactive.

Regarding `COC(=O)[C@H](CCCNC(=N)N)NC(=O)COc1cc(OCC=C(C)C)cc2oc3cc(OCC=C(C)C)cc(OCC=C(C)C)c3c(=O)c12`, the MIC (as a rule, the lowest concentration that inhibits growth of the organism) in the test with Staphylococcus aureus [2] worked out at 0.78 µg/mL (≈ 1.13 µM); in the test on Staphylococcus aureus [3], 1.56 µg/mL (≈ 2.25 µM); against Staphylococcus aureus [6], 1.56 µg/mL (≈ 2.25 µM); with Bacillus cereus it was 1.56 µg/mL (≈ 2.25 µM). Further, the Selectivity Index in test [8], in test [9], in test [10] and in test [11] was 21 to 42 throughout.
